These results are taken from ChEMBL document CHEMBL1938290, “Synthesis of 5-benzyl-2-phenylpyrazolo[1,5-a]pyrazin-4,6(5H,7H)-dione derivatives and discovery of an apoptosis inducer for H322 lung cancer cells” (Bioorg Med Chem Lett, 2012).

As a reminder, the IC50 is the midpoint of a concentration-inhibition curve. The low end stands for inhibition by little substance, the high end for a need for much substance.

In data set [1] the test system is A549. The data set is described as follows: Cytotoxicity against human A549 cells expressing wild type p53 at 40 uM after 48 hrs by SRB assay. In kind it is functional, cell-based. The procedure, abridged: (§1)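 A549 (p53 wild-type) lung cancer cells exposed to compound at 20 or 40 µM for 24 or 48 h respectively. Growth/viability then measured by SRB staining with a spectrophotometric read-out, expressed as % of untreated control.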

In data set [2] the test system is A549. Nature of the data set: Cytotoxicity against human A549 cells expressing wild type p53 at 20 uM after 24 hrs by SRB assay. In kind it is functional, cell-based. A digest of the protocol: as §1
Data set [3] is described as follows: (§2) Cytotoxicity against human NCI-H322 cells expressing p53 mutant after 24 hrs by SRB assay. In kind it is functional, cell-based. The settings on record: NCI-H322, 24 h. The procedure, abridged:
(§3)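 H322 cells exposed to 10, 20, 30 or 40 µM, alongside untreated control, for 24 h. SRB viability read by spectrophotometer. Mean ± SE, n = 3. IC50 taken from the dose–response at 24 h.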
(In general: Sulforhodamine B stains cellular protein and so reports cell mass.)

Data set [4] relates to NCI-H322. The data set is described as §2. Format: functional, cell-based. The procedure, abridged:
as §3

Data set [5] deals with NCI-H322. The data set is described as follows: Induction of apoptosis in human NCI-H322 cells assessed as chromatin condensation at 10 to 40 uM after 24 hrs by Hoechst 33258 staining-based fluorescent microscopy. In kind it is functional, cell-based. The procedure, abridged: (§4)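 H322 cells cultured 24 h with compound or vehicle (0.1% DMSO), then stained with Hoechst 33258. Viewed by fluorescence microscopy at 400×, scoring condensed chromatin and nuclear granulation (blue fluorescence). Apoptotic cell ratio expressed vs control as mean ± SE, n = 3.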

The test system of data set [6] is NCI-H322. Nature of the data set: Induction of apoptosis in human NCI-H322 cells assessed as nuclear granulation at 10 to 40 uM after 24 hrs by Hoechst 33258 staining-based fluorescent microscopy. Format: functional, cell-based. The procedure, abridged: as §4
The test system of the next data set is HUVEC. The data set is described as follows: Cytotoxicity against HUVEC up to 40 uM by SRB assay. In kind it is cell-based. The settings on record: human.
A short description of data set [7]: Solubility of the compound. Format: physicochemical.
For data set [8], the system named is NCI-H322. Nature of the data set: Cytotoxicity against human NCI-H322 cells expressing p53 mutant at 20 uM after 24 hrs by SRB assay. Format: functional, cell-based. The procedure, abridged:
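H322 (p53-mutant) cells treated at 20 µM or left untreated for 24 h. Viability measured by SRB assay and given as % of untreated control. Mean ± SE, n = 3, significance P < 0.05 vs control.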

Active and inactive are the calls of the source. No cut-off for these calls is given here.

With `COc1cccc(CCN2C(=O)Cn3nc(-c4ccc(Cl)cc4)cc3C2=O)c1`, the result with A549 [1] and with A549 [2] was inactive.
For `O=C1Cn2nc(-c3ccccc3)cc2C(=O)N1CCc1ccccc1`, the outcome in the data set with A549 [1] and in the data set with A549 [2] was inactive.
Consider `O=C1Cn2nc(-c3ccccc3)cc2C(=O)N1Cc1ccccc1`, for which the outcome in the data set on A549 [1] and with A549 [2] was inactive.
The compound `COc1ccc(-c2cc3n(n2)CC(=O)N(CCc2ccccc2)C3=O)cc1` came in with an IC50 in data set [3] of 28.5 µM. Also, the values for the Activity entry with NCI-H322 [4] and in the data set on HUVEC were “Dose-dependent effect” and “Non-toxic”, respectively. For the same compound, the result in the data set on NCI-H322 [5] and in the data set with NCI-H322 [6] was Active. Besides, the outcome in the data set with A549 [1] and in the data set with A549 [2] was inactive.
As for `O=C1Cn2nc(-c3ccc(Cl)cc3)cc2C(=O)N1Cc1ccccc1`, the result with A549 [1] and in the data set with A549 [2] was inactive.
Turning to `O=C1Cn2nc(-c3ccccc3)cc2C(=O)N1CCc1ccc(F)cc1`, the result in the data set with A549 [1] and in the data set with A549 [2] was inactive.
As for `COc1ccc(-c2cc3n(n2)CC(=O)N(CCc2ccc(F)cc2)C3=O)cc1`, the result in the data set on A549 [1] and in the data set with A549 [2] was inactive.
As to `O=C1Cn2nc(-c3ccc(Cl)cc3)cc2C(=O)N1CCc1ccccc1`, the outcome in the data set on A549 [1] and with A549 [2] was inactive.
As for `O=C1Cn2nc(-c3ccc(Cl)cc3)cc2C(=O)N1CCc1ccc(F)cc1`, the result with A549 [1] and with A549 [2] was inactive.
With `COc1ccc(-c2cc3n(n2)CC(=O)N(Cc2ccccc2)C3=O)cc1`, in data set [7], the solubility entry is on record as “Insoluble”. The result in the data set with A549 [1] and in the data set with A549 [2] was inactive. In the data set with NCI-H322 [8], the outcome was Active.
On to `COc1ccc(-c2cc3n(n2)CC(=O)N(CCc2cccc(OC)c2)C3=O)cc1`, for which the outcome in the data set with A549 [1] and with A549 [2] was inactive.
With `COc1cccc(CCN2C(=O)Cn3nc(-c4ccccc4)cc3C2=O)c1`, the outcome in the data set on A549 [1] and in the data set on A549 [2] was inactive.
